From PubChem BioAssay AID624466 (The Scripps Research Institute Molecular Screening Center, 2012)
Hit rate of the full screen: of about 360,000 compounds, about 5,400 (1.5%) were called active. The list comes from a sample in which actives are over-represented; it also holds similar structures and randomly drawn compounds. Values without a mark were called inactive.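 How the source made its calls: active means inhibition above a per-plate cutoff, the mean inhibition of test compounds on that plate plus 3 SD (cut at about 49% in these data); inactive means the rest.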

These compounds were tested against Trace amine-associated receptor 1 (Homo sapiens) (UniProt Q96RJ0) (assay: blockers of beta-PEA-driven TAAR1 calcium signal – Fluo-8 calcium fluorescence, CHO RD-HGA16 cells, primary screen (AID 624466;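 further: 0% = DMSO plus EC80 beta-PEA response and 100% = DMSO alone without agonist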)). Settings: CHO RD-HGA16 TAAR1, Fluo-8 calcium fluorescence, antagonist; at 3 µM; active compounds read high.
Chain of Trace amine-associated receptor 1 (Homo sapiens) (Q96RJ0 whole entry, looked up): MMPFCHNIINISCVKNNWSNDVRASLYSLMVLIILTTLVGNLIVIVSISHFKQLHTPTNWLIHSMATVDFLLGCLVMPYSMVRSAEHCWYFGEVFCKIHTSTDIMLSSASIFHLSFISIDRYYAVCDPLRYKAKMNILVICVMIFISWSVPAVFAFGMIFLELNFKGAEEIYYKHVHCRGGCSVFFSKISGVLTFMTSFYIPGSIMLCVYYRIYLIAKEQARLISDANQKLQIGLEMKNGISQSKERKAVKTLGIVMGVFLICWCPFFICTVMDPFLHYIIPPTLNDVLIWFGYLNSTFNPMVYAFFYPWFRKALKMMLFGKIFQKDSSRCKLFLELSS
Procedure, shortened: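 System: RD-HGA16 CHO cells with stable hTAAR1 and Gα16 | Probe or stimulus: EC80 β-phenethylamine stimulus | Dosing: 3 µM, single point | Times: Dye loading 75 min at 37 °C, then 30 min room temperature | Measured by: Fluo-8 calcium-sensitive fluorescence | Read-out basis: % inhibition of agonist calcium response | Replicates: n of 1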
For `COC(=O)[C@]12C[C@H](CC(=O)NCCCCc3ccccc3)C(=O)N(Cc3ccc4c(c3)OCO4)C1=C[C@H](C(C)(C)C)O[C@@H]2C`, the inhibition was -5.78%.
Compound `CCCCCCCCN1C(=O)[C@@H](CC(=O)N2CCN(C(=O)OCC)CC2)C[C@@]2(C(=O)OC)C1=C[C@H](C1CCCC1)O[C@@H]2C` has an inhibition of -10.4%.
Work on `O=C(COC(=O)CCc1nc2ccccc2c(=O)[nH]1)Nc1ccc(N2CCOCC2)cc1` yielded an inhibition of 0.61%.
For `C=CC[C@@H](CC(=O)N[C@H](CO)Cc1ccccc1)C(=O)N[C@H](C)COC(=O)[C@@H](CC=C)Cc1ccc(F)cc1`, the inhibition was 38%.
Compound `CCCn1nc(NS(=O)(=O)c2ccc(F)cc2)c2cc3ccccc3nc21` has an inhibition of 9.03%.
With `COC(=O)C1=C(C)N(Cc2cccc(C(F)(F)F)c2)C(=NCc2ccccc2)NC1c1ccccc1C(F)(F)F` (stereo not drawn) the inhibition was -4.18%.
Work on `CC(=O)NC(=S)NNC(=O)c1ccc(Br)cc1` yielded an inhibition of 25.8%.
Work on `FC(F)Oc1ccc(NC(=S)NCc2ccco2)cc1Cl` yielded an inhibition of 36.8%.
`Oc1ccccc1N1CCN(c2ncnc3sc(-c4ccccc4)cc23)CC1` was tested, and the inhibition was 58.6% (active).
With `COCOCCn1cc(CN2CCS(=O)(=O)N(Cc3ccc(-c4ccc(OC)cc4)cc3)C(CC(C)C)C2=O)nn1` (stereo not drawn) the inhibition was 54.1% (active).
`Nc1nonc1-n1nnc(C(=O)N/N=C/C2CCCCC2)c1-c1ccccc1` showed an inhibition of -20.6%.
Compound `O=C(NCc1ccccc1)[C@H]1CCCN1C(=O)[C@H]1CCCN1C(=O)c1cc(F)cc(F)c1` has an inhibition of -9.09%.
`CCCCCc1c(-c2cccc(Br)c2)ncn1CCc1ccccc1OC` showed an inhibition of 43.2%.
In the case of `COc1ccc2c(c1)C(SCC(=O)NCc1ccccc1)CC(C)(C)O2` (stereo not drawn), the inhibition was 13%.
`O=C(N[C@H](C(=O)N1CCC[C@H]1C(=O)NCCc1ccccc1Cl)c1ccccc1)c1ccccc1` was tested, and the inhibition was 56.7% (active).
In the case of `CCOc1ccc(N2CC(C(=O)NCc3ccccn3)CC2=O)cc1` (stereo not drawn), the inhibition was -11.4%.
`NS(=O)(=O)c1cccc(NC(=O)COC(=O)c2cc([N+](=O)[O-])ccc2N2CCCC2)c1` gave an inhibition of 7.66%.
Work on `CC(C)CN1C(=O)CN(S(C)(=O)=O)CC1(C)C(=O)NCc1ccccc1` (stereo not drawn) yielded an inhibition of -16.9%.
With `Cc1cc(Cl)ccc1OCCCC(=O)Nc1cccc(-n2cnnn2)c1` the inhibition was 53% (active).
`Brc1ccc(COCCc2cn(Cc3ccccc3)c3ccccc23)cc1` showed an inhibition of -22%.
`CN(C(=O)c1cccc(OC2CCN(S(=O)(=O)N(C)C)CC2)c1)C1CCOC1` (stereo not drawn) was tested, and the inhibition was -15.9%.
`COC(=O)[C@@]12C[C@@H](CC(=O)NCCCCc3ccccc3)C(=O)N(Cc3ccccc3)C1=CCC(C)(C)C2` gave an inhibition of 1.67%.
Work on `CCOc1ccc(NS(=O)(=O)c2cc(C)c(C)cc2C)cc1` yielded an inhibition of 18.6%.
Work on `COCCn1c(C)cc(C(=O)CSc2nnc(C3CC3)n2C2CC2)c1C` yielded an inhibition of 10.2%.
`Cc1cccc(NC(=O)c2ccc(COc3ccccc3[N+](=O)[O-])o2)n1` was tested, and the inhibition was 51.5% (active).
`O=C(NCCc1ccccc1)C1CC1` gave an inhibition of 1.61%.
Compound `COc1cc(/C=N/NC(=S)Nc2cccnc2)cc(OC)c1O` has an inhibition of -25%.
In the case of `O=C(C(=O)N1CCC(CNC(=O)c2cccnc2Cl)CC1)c1cccs1`, the inhibition was -12.2%.
`C/C(=N/NC(=O)CCc1ccccc1)c1ccco1` was tested, and the inhibition was -8.62%.
`COc1ccc(/C=C/C(=O)OCC(=O)NC2CCCCCC2)cc1OC` showed an inhibition of -27.2%.
`COc1ccc(CN(C)C(=O)Cc2c[nH]c3ccccc23)c(OC)c1OC` gave an inhibition of 4.63%.
With `Cc1ccc(N/C(N)=N/c2nc(C(F)(F)F)cc(C(F)(F)F)n2)cc1` the inhibition was 1.49%.
`CCOc1ccccc1NC(=S)NC(=O)CCc1ccccc1` gave an inhibition of -0.27%.
For `CSc1nc(-c2ccccc2)nc(C(Cl)Cl)n1`, the inhibition was 58.9% (active).
In the case of `CCCCCCCC[n+]1cccc(C(=O)N2c3c(nc(N)[nH]c3=O)NC(C)C2C)c1` (stereo not drawn), the inhibition was -7.7%.
`Cc1ccc2oc(=O)ccc2c1` was tested, and the inhibition was 2.03%.
`C=CCNC(=O)c1cc2nc(C3CC3)cc(C(F)F)n2n1` gave an inhibition of 7.57%.
Work on `Fc1ccccc1C(c1nnnn1Cc1ccc2c(c1)OCO2)N1CCN(Cc2ccccc2)CC1` (stereo not drawn) yielded an inhibition of 8.62%.
`CN(C)S(=O)(=O)c1cccc(NC(=O)COc2ccc3ccccc3c2)c1` showed an inhibition of 30.8%.
For `COc1ccc(CCNCc2c(-c3ccccc3)n(C)c3ccccc23)cc1`, the inhibition was 25%.
`COc1ccc(C(=O)NCC[N+](C)(C)C)cc1` was tested, and the inhibition was -19.6%.
`Fc1ccc(Cn2nnnc2C(c2cccs2)N2CCCCCC2)cc1` (stereo not drawn) was tested, and the inhibition was 50% (active).
Compound `C=CCN=C1NC(c2ccccc2)C(C(=O)OC)=C(C)N1Cc1ccc(C(F)(F)F)cc1` (stereo not drawn) has an inhibition of 31.4%.
With `CC(C)(C)c1ccc(NC(=O)COC(=O)CCc2nc3ccccc3c(=O)[nH]2)cc1` the inhibition was 6.51%.
For `CCOc1ccc(OCc2ccc(C(=O)Nc3cccc(C)n3)o2)cc1`, the inhibition was 16.1%.
`O=C(CN1CCCSc2ccccc21)N1CCN(S(=O)(=O)c2cccc(F)c2)CC1` was tested, and the inhibition was 49.7% (active).
With `CC(NC(=O)Nc1ccccc1)c1ccccc1` (stereo not drawn) the inhibition was 8.89%.
For `CC(=O)Nc1ccc(OCCC[n+]2cccc(C(=O)[O-])c2)cc1`, the inhibition was 10.6%.
In the case of `Cc1cc2nc3c(=O)[nH]c(=O)nc-3n(C[C@H](O)[C@H](O)[C@H](O)CO)c2cc1C`, the inhibition was 18.8%.
Compound `O=C(CCS(=O)(=O)Cc1ccccc1)Nc1ccc2c(c1)OCCO2` has an inhibition of -13.2%.
`COc1ccc(NC(=O)CNc2cc(S(=O)(=O)N3CCOCC3)ccc2N2CCOCC2)c(OC)c1` showed an inhibition of 14.2%.
Compound `CCO[C@H]1OC(C(=O)NCc2ccccc2)=C[C@@H](c2coc3ccccc3c2=O)[C@@H]1CCCO` has an inhibition of 1.58%.
In the case of `CC(=O)n1cc([C@H]2C=C(C(=O)N3CCOCC3)O[C@@H](OCc3ccc(CO)cc3)C2)c2ccccc21`, the inhibition was 51.8% (active).
Work on `C/C(N)=C(/C#N)C(=O)COC(=O)c1cc(-c2ccc(C)cc2)nc2ccccc12` yielded an inhibition of -4.69%.
For `CSc1ncnc2c1ncn2CC(=O)C1CCC2C3CCC4=CC(=O)CCC4(C)C3CCC12C` (stereo not drawn), the inhibition was 61.8% (active).
`CC(C)CNC(=S)Nc1ccc(F)cc1` gave an inhibition of 5.98%.
With `C[N+](C)(C)CCNC(=O)c1cc[n+](Cc2ccccc2)c(/C=N/O)c1` the inhibition was 5.47%.
`Cc1c(C(=O)NCc2ccc(C#N)cc2)sc(=O)n1Cc1ccc(C(=O)N(C)C)cc1` showed an inhibition of 0.09%.
Work on `O=C(C[C@H]1CC[C@@H](NC(=O)c2ccncc2)[C@@H](CO)O1)NCC1CC1` yielded an inhibition of -5.86%.
`O=C(NCCN1CCOCC1)Nc1cccc(Cl)c1` was tested, and the inhibition was -1.82%.
In the case of `COc1ccc(Cl)cc1NC(=O)CCS(=O)(=O)c1cc2c(cc1C)NC(=O)CO2`, the inhibition was 63.3% (active).
With `Cc1nn(-c2ccccc2)c(C)c1NC(=O)COC(=O)c1cc(Cl)ccc1O` the inhibition was 68.3% (active).
With `CC(C)(C)n1ncc2c(=O)n(Cc3c(Cl)cccc3Br)cnc21` the inhibition was 58.1% (active).
Compound `CC1=NOC(=O)/C1=C\c1ccccc1` has an inhibition of -15%.
With `CC(C)C1Cc2[nH][nH]c(=O)c2C(c2ccc(Cl)cc2)O1` (stereo not drawn) the inhibition was -21.6%.
`COc1ccc(-c2nc3ccccc3c(=O)n2CCc2ccc(O)cc2)cc1` was tested, and the inhibition was 58.4% (active).
In the case of `CN1CCN(C(=O)C2=C[C@H](c3ccc4c(c3)OCO4)C[C@H](OCc3ccc(CO)cc3)O2)CC1`, the inhibition was 18.1%.
In the case of `O=C(NCc1ccccn1)[C@@H]1CCCN1C(=O)[C@@H]1CCCN1C(=O)c1ccccc1`, the inhibition was -3.32%.
For `Cc1nc(N2CCOCC2)c2c(C)c(C(=O)Nc3ccc(C(F)(F)F)cc3)sc2n1`, the inhibition was 15.7%.
With `CCCCc1c(-c2ccc(Cl)cc2)ncn1CCc1ccccc1OC` the inhibition was 49.6% (active).
For `COc1ccc(OC)c2[nH]c(=O)c(CCNC(=O)C(C)(C)C)cc12`, the inhibition was -17%.
`Cc1ccc(CNC(=O)CCS(=O)(=O)c2ccc3c(c2)CC(C)N3C(=O)C2CC2)o1` (stereo not drawn) showed an inhibition of -23.9%.
With `Cc1cc(NCCc2c[nH]c3ccccc23)ccc1Oc1cccnc1` the inhibition was 21.6%.
For `CCCCOCC1CN(CCCC)S(=O)(=O)c2c(Oc3ccc(F)cc3)cccc2O1` (stereo not drawn), the inhibition was 30.2%.
For `CCCCCCCCN1C(=O)[C@@H](CC(=O)NCc2ccccc2)C[C@@]2(C(=O)OC)C1=C[C@H](C(C)(C)C)O[C@@H]2C`, the inhibition was -4.61%.
`S=C(NCCc1ccccc1)N1CCn2cccc2C1c1ccncc1` (stereo not drawn) was tested, and the inhibition was 76.5% (active).
`Cc1ccc(-c2nn(-c3ccccc3)cc2C(=O)Nc2cccc(S(=O)(=O)N3CCOCC3)c2)cc1` was tested, and the inhibition was 11%.
For `COc1ccc(CCNC(=O)COC(=O)Cc2ccccc2F)cc1`, the inhibition was -11.5%.
With `C[C@@H]1CN([C@@H](C)CO)S(=O)(=O)c2ccc(C#Cc3cccc(F)c3)cc2O[C@H]1CN(C)S(=O)(=O)c1cn(C)cn1` the inhibition was 68.3% (active).
`CC(=O)N(C)c1ccc(NC(=O)Nc2cccc3ccccc23)cc1` gave an inhibition of -1.56%.
With `COC(=O)C[C@H]1C=C[C@@H](NS(=O)(=O)c2ccc(C)cc2)[C@@H](CO)O1` the inhibition was -21.2%.
With `Cc1ccc2nc(-c3ccncc3)cc(C(=O)Nc3ccc(OC(F)F)cc3)c2c1` the inhibition was -4.36%.
`CCCNS(=O)(=O)c1ccc(CCC(=O)N2CCCC2)cc1` gave an inhibition of -0.2%.
